ChEMBL document CHEMBL3763158, “Sampangine (a Copyrine Alkaloid) Exerts Biological Activities through Cellular Redox Cycling of Its Quinone and Semiquinone Intermediates” (J Nat Prod, 2015)
Calls of active or inactive are those of the source. The rule behind the calls is not given here.

Assays:
Saccharomyces cerevisiae = assay: Increase in oxygen consumption rate in Saccharomyces cerevisiae at 10 to 30 uM by oxytherm Clark-type electrode assay; type: functional, organism-based
Summary of the method: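 Budding yeast oxygen consumption followed with an Oxytherm Clark electrode, with and without compound. Values normalized to untreated control; average + SD of three independent determinations, p < 0.05 significance versus untreated.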

Hep 3B2 = assay: Increase in oxygen consumption rate of mitochondrial state 4 respiration in human Hep3B cells assessed as reinitiation of oligomycin-stalled cellular respiration by Clark-type oxygen electrode assay; type: functional, cell-based
Summary of the method: (§1)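 Clark electrode oxygen consumption in cells with oligomycin (F0F1-ATPase inhibitor) stalling respiration, then compound added to test reinitiation; FCCP as standard uncoupler reference.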

T47D [1] = assay: Increase in oxygen consumption rate of mitochondrial state 4 respiration in human T47D cells assessed as reinitiation of oligomycin-stalled cellular respiration by Clark-type oxygen electrode assay; type: functional, cell-based; summary of the method: as §1
T47D [2] = assay: Induction of alteration in […] in human T47D cells assessed as intracellular calcium level at 30 uM after 30 mins by fura-2 dye based fluorescence assay; type: functional, cell-based
Summary of the method: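 T47D cells loaded with fura-2 per manufacturer's instructions and treated 30 min; per-cell 340/380 nm excitation ratio taken as Ca2+ indicator by live microscopy. Average ± SD of 20 cells.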

T47D [3] = assay: Cytotoxicity against human T47D cells at 1 to 30 uM after 48 hrs by sulforhodamine B assay; type: functional, cell-based
T47D [4] = assay: Effect on mitochondrial membrane potential in human T47D cells at 30 uM after 30 mins by TMRM dye based fluorescence microscopy; type: functional, cell-based
Summary of the method: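 T47D cells loaded with TMRM+ (37 °C, 2 h), then compound for 30 min; live epifluorescence imaging, fluorescence quantified per outlined cell in random fields. FCCP as positive control. Average ± SD from 20 cells.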

T47D [5] = assay: Increase in oxygen consumption rate in digitonin permeabilized human T47D cells assessed as reinitiation of sodium azide-stalled cellular respiration at 30 uM relative to control; type: functional
Summary of the method: (§2)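 Digitonin-permeabilized T47D cells given sequential additions: NaN3 (10 mM) to suppress mitochondrial respiration, then compound (30 μM), solvent (2-propanol, 0.6%) or ascorbate (1 and 5 mM), all final. OCR after each addition normalized to NaN3 value; mean ± range of two experiments.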

T47D [6] = assay: Cytostatic activity against human T47D cells at 1 to 30 uM after 48 hrs by sulforhodamine B assay; type: functional, cell-based
MDA-MB-231 [7] = assay: Cytotoxicity against human MDA-MB-231 cells at 1 to 30 uM after 48 hrs by sulforhodamine B assay; type: functional, cell-based
[8] = Neurotoxicity against rat CGN assessed as neuronal cell death at 30 uM after 24 hrs by Hoechst 33342/propidium iodide staining based assay; type: toxicity
Summary of the method: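 Primary cerebellar granule neurons from rat pups, cultured 6–10 days, then exposed 24 h. Stained with Hoechst 33342 and propidium iodide; live (PI negative, healthy nuclei) versus dead or dying (PI positive, or condensed/fragmented nuclei) cells counted.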

T47D [9] = assay: Cytostatic activity against human T47D cells at 1 to 30 uM after 48 hrs by sulforhodamine B assay in presence of ascorbate; type: functional, cell-based
T47D [10] = assay: Increase in oxygen consumption rate in human T47D cells by oxytherm Clark-type electrode assay; type: functional, cell-based
Summary of the method: (§3)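 Intact T47D cells; oxygen consumption rate measured by Oxytherm Clark electrode with or without compound, normalized to untreated control. FCCP as positive control. Mean + range of two independent experiments.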

T47D [11] = assay: Inhibition of hypoxia-induced HIF-1 in human T47D cells cotransfected with pHRE-luciferase plasmid at 10 to 30 uM preincubated for 30 mins followed by hypoxia induction measured after 16 hrs by luciferase reporter gene assay; type: cell-based
Summary of the method: (§4)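 T47D cells transfected with pHRE-luc construct, exposed to hypoxia (1% O2, 16 h) with compound. Luciferase activity read; % inhibition = [1 − (luciferase)compound/(luciferase)control] × 100 against hypoxic media control. Emetine as positive control. Parallel viability by SRB. Average ± SD, n = 3.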

T47D [12] = assay: Increase in oxygen consumption rate in digitonin permeabilized human T47D cells at 30 uM relative to control; type: functional; summary of the method: as §2
MDA-MB-231 [13] = assay: Cytostatic activity against human MDA-MB-231 cells at 1 to 30 uM after 48 hrs by sulforhodamine B assay in presence of ascorbate; type: functional, cell-based
MDA-MB-231 [14] = assay: Cytostatic activity against human MDA-MB-231 cells at 1 to 30 uM after 48 hrs by sulforhodamine B assay; type: functional, cell-based
T47D [15] = assay: Increase in oxygen consumption rate in human T47D cells at 30 uM by oxytherm Clark-type electrode assay relative to control; type: functional; summary of the method: as §3
T47D [16] = assay: Activation of hypoxia-induced HIF-1 in human T47D cells cotransfected with pHRE-luciferase plasmid at 1 to 3 uM preincubated for 30 mins followed by hypoxia induction measured after 16 hrs by luciferase reporter gene assay; type: cell-based; summary of the method: as §4
T47D [17] = assay: Increase in oxygen consumption rate in digitonin permeabilized human T47D cells assessed as reinitiation of sodium azide-stalled cellular respiration by oxytherm Clark-type electrode assay in presence of ascorbate relative to compound alone; type: functional, cell-based; summary of the method: as §2

For `O=C1c2ccccc2-c2nccc3ccnc1c23` [SAMPANGINE], the Activity (Saccharomyces cerevisiae) was “Active”, the Activity (Hep 3B2) was “Active” and the Activity (T47D [1]) was “Dose-dependent effect”. The Activity (T47D [2]) was “inactive”, the Activity (T47D [3]) was “Active” and the Activity (T47D [4]) was “Active”. For the same compound, the Activity (T47D [5]) was 48%, the Activity (T47D [6]) was “Active” and the Activity (MDA-MB-231 [7]) was “Active”. The Activity [8] was “Toxic”, the Activity (T47D [9]) was “Active” and the Activity (T47D [10]) was “Dose-dependent effect”. For the same compound, the inhibition (T47D [11]) was “Dose-dependent effect”, the Activity (T47D [12]) was 46% and the Activity (MDA-MB-231 [13]) was “Active”. For the same compound, the Activity (MDA-MB-231 [14]) was “Active”, the Activity (T47D [15]) was 50% and the “fold change (FC)” value (T47D [15]) was 1.5. For the same compound, the Activity (T47D [16]) was “Dose-dependent effect” and the Activity (T47D [17]) was “Dose-dependent effect”.
